The values below come from ChEMBL document CHEMBL1944559, “Phosphodiesterase inhibitors. Part 3: Design, synthesis and structure-activity relationships of dual PDE3/4-inhibitory fused bicyclic heteroaromatic-dihydropyridazinones with anti-inflammatory and bronchodilatory activity” (Bioorg Med Chem, 2012).

Test [1] has as its target T1, 3',5'-cyclic-AMP phosphodiesterase 4B (Homo sapiens, UniProt Q07343). Nature of the test: Inhibition of human PDE4B catalytic domain. In short, it runs like this:
(§1)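 IC50 determined in enzyme inhibition assays on the core catalytic domains of PDE3A and PDE4B, following previously reported protocols, from at least three experiments; roflumilast run as positive control.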

For test [2], the target named is T2, cGMP-inhibited 3',5'-cyclic phosphodiesterase 3A (Homo sapiens, UniProt Q14432). Put plainly: Inhibition of human PDE3A catalytic domain. Summed up: as §1
T2 sequence (Q14432 whole entry, the tested form may be a part): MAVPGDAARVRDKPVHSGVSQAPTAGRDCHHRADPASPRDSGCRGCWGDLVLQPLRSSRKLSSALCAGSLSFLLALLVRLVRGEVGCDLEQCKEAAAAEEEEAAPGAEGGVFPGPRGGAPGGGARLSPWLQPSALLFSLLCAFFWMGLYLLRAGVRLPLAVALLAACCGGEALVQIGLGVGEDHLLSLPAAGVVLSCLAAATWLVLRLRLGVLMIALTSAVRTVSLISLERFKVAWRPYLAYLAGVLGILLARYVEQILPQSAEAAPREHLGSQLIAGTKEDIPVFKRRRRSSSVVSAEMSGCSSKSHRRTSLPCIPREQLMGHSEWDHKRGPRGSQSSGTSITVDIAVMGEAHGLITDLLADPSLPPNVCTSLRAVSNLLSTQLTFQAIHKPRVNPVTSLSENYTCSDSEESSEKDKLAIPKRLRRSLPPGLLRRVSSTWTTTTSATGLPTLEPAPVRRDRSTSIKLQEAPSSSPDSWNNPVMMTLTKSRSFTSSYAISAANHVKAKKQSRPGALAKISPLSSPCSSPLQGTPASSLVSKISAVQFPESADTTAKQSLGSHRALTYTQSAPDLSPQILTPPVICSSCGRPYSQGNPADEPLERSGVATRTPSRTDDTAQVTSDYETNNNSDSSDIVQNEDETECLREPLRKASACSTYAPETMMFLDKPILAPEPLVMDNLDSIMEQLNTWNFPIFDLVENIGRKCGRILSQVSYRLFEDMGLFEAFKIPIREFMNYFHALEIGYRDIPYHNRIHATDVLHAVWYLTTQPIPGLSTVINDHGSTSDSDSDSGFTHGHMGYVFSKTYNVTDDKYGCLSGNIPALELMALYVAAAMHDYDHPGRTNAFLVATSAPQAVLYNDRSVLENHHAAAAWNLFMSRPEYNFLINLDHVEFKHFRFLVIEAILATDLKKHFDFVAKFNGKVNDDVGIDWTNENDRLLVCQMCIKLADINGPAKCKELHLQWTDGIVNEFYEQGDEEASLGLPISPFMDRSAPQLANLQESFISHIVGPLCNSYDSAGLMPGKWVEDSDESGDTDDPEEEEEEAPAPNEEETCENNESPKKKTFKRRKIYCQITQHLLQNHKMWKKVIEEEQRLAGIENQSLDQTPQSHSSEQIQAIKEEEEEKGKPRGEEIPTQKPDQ
The subject of test [3] is Cavia porcellus. Put plainly: Inhibition of histamine-induced bronchoconstriction in Hartley guinea pig at 0.1 mg/kg, iv administered 30 mins prior histamine challenge. It counts as functional. Summed up:
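Guinea pigs given compound iv at 0.1 mg/kg before histamine challenge; bronchoconstriction measured by an established procedure; result expressed as % inhibition of constriction relative to control.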

The subject of test [4] is Cavia porcellus. Put plainly: Inhibition of histamine-induced bronchoconstriction in Hartley guinea pig at 1 mg/kg, po administered 30 mins prior histamine challenge. It counts as functional. In short, it runs like this:
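Oral dosing at 1 mg/kg in guinea pigs before histamine challenge, by an established procedure; scored against control as ++ (≥70% inhibition of bronchoconstriction) or + (30–69%).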

In the next test the test system is Rattus norvegicus. Put plainly: Antiinflammatory activity in Wistar rat assessed as inhibition of LPS-induced TNFalpha release at 1 mg/kg, po. The format is functional.
Test [5] has as its target T1, 3',5'-cyclic-AMP phosphodiesterase 4B. Nature of the test: Ratio of KCA-1450 IC50 to compound IC50 for human PDE4B catalytic domain.
For test [6], the target named is T2, cGMP-inhibited 3',5'-cyclic phosphodiesterase 3A. Nature of the test: Ratio of KCA-1450 IC50 to compound IC50 for human PDE3A catalytic domain.

T1 sequence (Q07343 whole entry, the tested form may be a part): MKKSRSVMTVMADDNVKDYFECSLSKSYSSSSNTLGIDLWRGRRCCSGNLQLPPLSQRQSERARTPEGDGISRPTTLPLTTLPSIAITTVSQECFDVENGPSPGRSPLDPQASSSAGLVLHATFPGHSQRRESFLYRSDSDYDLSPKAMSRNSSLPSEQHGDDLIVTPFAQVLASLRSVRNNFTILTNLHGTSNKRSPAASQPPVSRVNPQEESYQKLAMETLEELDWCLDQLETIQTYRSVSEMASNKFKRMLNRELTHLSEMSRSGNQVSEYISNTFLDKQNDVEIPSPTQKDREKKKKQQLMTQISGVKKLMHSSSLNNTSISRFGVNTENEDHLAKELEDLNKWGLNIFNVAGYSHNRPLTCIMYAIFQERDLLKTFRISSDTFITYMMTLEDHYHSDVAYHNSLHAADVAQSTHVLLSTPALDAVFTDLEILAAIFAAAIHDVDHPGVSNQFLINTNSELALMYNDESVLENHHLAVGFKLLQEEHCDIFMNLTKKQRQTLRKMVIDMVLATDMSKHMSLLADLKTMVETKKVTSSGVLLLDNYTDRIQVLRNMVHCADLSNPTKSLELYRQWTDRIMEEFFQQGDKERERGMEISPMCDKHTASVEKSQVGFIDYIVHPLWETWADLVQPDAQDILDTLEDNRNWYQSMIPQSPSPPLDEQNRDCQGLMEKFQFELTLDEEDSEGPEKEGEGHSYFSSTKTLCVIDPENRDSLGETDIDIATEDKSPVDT

What is called IC50 is the concentration at which inhibition is half-maximal. `COc1ccc(C2=NNC(=O)CC2C)c2nc(C(F)(F)F)nn12` (racemic): the IC50 in test [1] was determined as 430 nM; in test [2] it was 10200 nM.

As usually defined, the inhibition in vivo is the share of the control response that was lost under treatment. On to `COc1ccc(C2=NNC(=O)CC2C)n2cc(C(F)(F)F)nc12` (racemic), for which the IC50 in test [1] was 260 nM; in test [2], 1450 nM. In the test with Cavia porcellus [3], this compound displayed an inhibition in vivo at 0.1 mg/kg of 99%. Besides, the values for the inhibition in vivo at 1 mg/kg in the test on Cavia porcellus [4] and in the test with Rattus norvegicus were above 30% and 62%, respectively.

On to `COc1ccc(C2=NNC(=O)CC2C)c2oc(C(F)(F)F)nc12` (racemic), for which the results for the IC50 in test [1] and in test [2] were 1010 nM and 5740 nM, respectively.

Take `COc1ccc(C2=NNC(=O)CC2C)c2nc(C(F)(F)F)oc12` (racemic): the IC50 in test [1] was determined as 1520 nM; in test [2] it was 6430 nM.

On to `COc1ccc(C2=NNC(=O)CC2C)c2sc(C(F)(F)F)nc12` (racemic), for which the Ratio IC50 in test [5] is 3; in test [6], 16. Also, the half-maximal inhibitory concentration (IC50) in test [1] worked out at 21 nM; in test [2], 150 nM. The compound further displayed an inhibition in vivo at 0.1 mg/kg in the test with Cavia porcellus [3] of 97%. Moreover, the inhibition in vivo at 1 mg/kg with Cavia porcellus [4] was at least 70%; in the test with Rattus norvegicus it was 80%.

For the compound `COc1ccc(C2=NNC(=O)CC2C)c2cc(C(F)(F)F)sc12` (racemic), the IC50 is 280 nM in test [1] and 2850 nM in test [2]. Moreover, at 0.1 mg/kg the inhibition in vivo in the test with Cavia porcellus [3] was 17%.

For the compound `COc1ccc(C2=NNC(=O)CC2C)c2ccc(C(F)(F)F)nc12` (racemic), the IC50 in test [1] is 350 nM; in test [2], 970 nM. This compound had an inhibition in vivo at 0.1 mg/kg in the test on Cavia porcellus [3] of 99%. Moreover, the Ratio IC50 in test [6] is 2.5. For the same compound, the inhibition in vivo at 1 mg/kg in the test on Cavia porcellus [4] is at least 70%; in the test on Rattus norvegicus, 68%.

As to `COc1ccc(C2=NNC(=O)CC2C)c2[nH]c(C(F)(F)F)nc12` (racemic), the IC50 amounted to 300 nM in test [1] and 22200 nM in test [2].

As for `COc1ccc(C2=NNC(=O)CC2C)c2cc(C(F)(F)F)oc12` (racemic), the IC50 came out at 380 nM in test [1] and 19800 nM in test [2].

With `CCc1cc2c(C3=NNC(=O)CC3C)ccc(OC)n2c1` (racemic), the IC50 in test [1] was determined as 3490 nM; in test [2], 20700 nM.
